Source: ChEMBL document CHEMBL3352487, “Synthesis, antibacterial activity, and biological evaluation of formyl hydroxyamino derivatives as novel potent peptide deformylase inhibitors against drug-resistant bacteria” (Eur J Med Chem, 2014)
≈ marks a conversion by molar mass, not a printed value.

Experiments:
Format in all cases: functional
[1] = system: Staphylococcus aureus; assay: Antimicrobial activity against Staphylococcus aureus isolate CL 1033 after 24 hrs by broth microdilution method; details: isolate CL 1033, 24 h
How it was run: (§1)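 Broth microdilution following NCCLS M7-A4; ATCC strains and clinical isolates from a provincial hospital.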

[2] = system: Staphylococcus aureus; assay: Antimicrobial activity against Staphylococcus aureus isolate 929035 after 24 hrs by broth microdilution method; details: isolate 929035, 24 h; how it was run: as §1
[3] = system: Staphylococcus aureus; assay: Antimicrobial activity against Staphylococcus aureus isolate 934334 after 24 hrs by broth microdilution method; details: isolate 934334, 24 h; how it was run: as §1
[4] = system: Staphylococcus aureus; assay: Antimicrobial activity against Staphylococcus aureus isolate RN1024 after 24 hrs by broth microdilution method; details: isolate RN1024, 24 h
How it was run: (§2)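 Broth microdilution following NCCLS M7-A4, using ATCC strains and clinical isolates from a provincial hospital.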

[5] = system: Staphylococcus aureus; assay: Antimicrobial activity against Staphylococcus aureus WCUH29 after 24 hrs by broth microdilution method; details: WCUH29, 24 h; how it was run: as §1
[6] = system: Staphylococcus aureus; assay: Antimicrobial activity against Staphylococcus aureus isolate 929003 after 24 hrs by broth microdilution method; details: isolate 929003, 24 h; how it was run: as §1
[7] = system: Streptococcus pyogenes; assay: Antimicrobial activity against Streptococcus pyogenes 1308007P after 24 hrs by broth microdilution method; how it was run: as §1
[8] = system: Streptococcus pneumoniae; assay: Antimicrobial activity against Streptococcus pneumoniae ERY2 after 24 hrs by broth microdilution method; details: ERY2, 24 h; how it was run: as §1
[9] = system: Staphylococcus aureus; assay: Antimicrobial activity against Staphylococcus aureus isolate PAV 5 after 24 hrs by broth microdilution method; details: isolate PAV 5, 24 h; how it was run: as §1
[10] = system: Haemophilus influenzae; assay: Antimicrobial activity against AcrA-deficient Haemophilus influenzae H128 after 24 hrs by broth microdilution method; details: H128, 24 h; how it was run: as §1
[11] = system: Haemophilus influenzae; assay: Antimicrobial activity against Haemophilus influenzae H128 after 24 hrs by broth microdilution method; details: H128, 24 h; how it was run: as §1
[12] = system: Staphylococcus aureus; assay: Antimicrobial activity against Staphylococcus aureus isolate A53 after 24 hrs by broth microdilution method; details: isolate A53, 24 h; how it was run: as §2
[13] = system: Staphylococcus aureus; assay: Antimicrobial activity against Staphylococcus aureus isolate 306 after 24 hrs by broth microdilution method; details: isolate 306, 24 h; how it was run: as §1
[14] = system: Staphylococcus aureus; assay: Antimicrobial activity against Staphylococcus aureus isolate F89 after 24 hrs by broth microdilution method; details: isolate F89, 24 h; how it was run: as §1
[15] = system: Staphylococcus aureus; assay: Antimicrobial activity against Staphylococcus aureus isolate CARTER 37 after 24 hrs by broth microdilution method; details: isolate CARTER 37, 24 h; how it was run: as §2
[16] = system: Staphylococcus aureus; assay: Antimicrobial activity against Staphylococcus aureus isolate NEQAS 4026 after 24 hrs by broth microdilution method; details: isolate NEQAS 4026, 24 h; how it was run: as §1
[17] = system: Staphylococcus aureus; assay: Antimicrobial activity against Staphylococcus aureus isolate RN4220 pmz1 after 24 hrs by broth microdilution method; details: isolate RN4220 pmz1, 24 h; how it was run: as §2
[18] = system: Staphylococcus aureus; assay: Antimicrobial activity against Staphylococcus aureus OXFORD after 24 hrs by broth microdilution method; how it was run: as §2
[19] = system: Staphylococcus aureus; assay: Antimicrobial activity against Staphylococcus aureus isolate MN 1255 after 24 hrs by broth microdilution method; details: isolate MN 1255, 24 h; how it was run: as §1
[20] = system: Staphylococcus aureus; assay: Antimicrobial activity against Staphylococcus aureus isolate MILES HALL after 24 hrs by broth microdilution method; how it was run: as §2
[21] = system: Staphylococcus aureus; assay: Antimicrobial activity against Staphylococcus aureus isolate RN1030 after 24 hrs by broth microdilution method; details: isolate RN1030, 24 h; how it was run: as §2
[22] = system: Streptococcus pneumoniae; assay: Antimicrobial activity against Streptococcus pneumoniae N1387 after 24 hrs by broth microdilution method; details: N1387, 24 h; how it was run: as §1
[23] = system: Staphylococcus aureus; assay: Antimicrobial activity against Staphylococcus aureus isolate Ealing 23 after 24 hrs by broth microdilution method; details: isolate Ealing 23, 24 h; how it was run: as §2
[24] = system: Staphylococcus aureus; assay: Antimicrobial activity against Staphylococcus aureus isolate 934335 after 24 hrs by broth microdilution method; details: isolate 934335, 24 h; how it was run: as §1
[25] = system: Haemophilus influenzae; assay: Antimicrobial activity against Haemophilus influenzae Q1 after 24 hrs by broth microdilution method; details: Q1, 24 h; how it was run: as §1
[26] = system: Staphylococcus aureus; assay: Antimicrobial activity against Staphylococcus aureus isolate NEQAS 4158 after 24 hrs by broth microdilution method; details: isolate NEQAS 4158, 24 h; how it was run: as §1
[27] = system: Staphylococcus aureus; assay: Antimicrobial activity against Staphylococcus aureus isolate OGA833 after 24 hrs by broth microdilution method; details: isolate OGA833, 24 h; how it was run: as §1
[28] = system: Staphylococcus aureus; assay: Antimicrobial activity against Staphylococcus aureus isolate 934387 after 24 hrs by broth microdilution method; details: isolate 934387, 24 h; how it was run: as §2
[29] = system: Staphylococcus aureus; assay: Antimicrobial activity against Staphylococcus aureus isolate 68/8684 after 24 hrs by broth microdilution method; details: isolate 68/8684, 24 h; how it was run: as §1
[30] = system: Staphylococcus aureus; assay: Antimicrobial activity against Staphylococcus aureus isolate Smith ATCC 13709 after 24 hrs by broth microdilution method; details: isolate Smith ATCC 13709, 24 h; how it was run: as §2
[31] = system: Streptococcus pneumoniae; assay: Antimicrobial activity against Streptococcus pneumoniae 1629 after 24 hrs by broth microdilution method; details: Streptococcus pneumoniae, 1629, 24 h; how it was run: as §1
[32] = system: Enterococcus faecium; assay: Antimicrobial activity against Enterococcus faecium X7501 after 24 hrs by broth microdilution method; details: X7501, 24 h; how it was run: as §1
[33] = system: Staphylococcus aureus; assay: Antimicrobial activity against Staphylococcus aureus isolate Ealing 32 after 24 hrs by broth microdilution method; details: isolate Ealing 32, 24 h; how it was run: as §1
[34] = system: Streptococcus pyogenes; assay: Antimicrobial activity against Streptococcus pyogenes 1307006P after 24 hrs by broth microdilution method; how it was run: as §1
[35] = system: Staphylococcus aureus; assay: Antimicrobial activity against Staphylococcus aureus isolate 934324 after 24 hrs by broth microdilution method; details: isolate 934324, 24 h; how it was run: as §1
[36] = system: Staphylococcus aureus; assay: Antimicrobial activity against Staphylococcus aureus isolate CL 938 after 24 hrs by broth microdilution method; details: isolate CL 938, 24 h; how it was run: as §1
[37] = system: Staphylococcus aureus; assay: Antimicrobial activity against Staphylococcus aureus isolate CL 939 after 24 hrs by broth microdilution method; details: isolate CL 939, 24 h; how it was run: as §2
[38] = system: Staphylococcus aureus; assay: Antimicrobial activity against Staphylococcus aureus isolate SWEETING after 24 hrs by broth microdilution method; how it was run: as §2
[39] = system: Enterococcus faecalis; assay: Antimicrobial activity against Enterococcus faecalis Isolate 1 after 24 hrs by broth microdilution method; details: Isolate 1, 24 h; how it was run: as §1
[40] = system: Staphylococcus aureus; assay: Antimicrobial activity against Staphylococcus aureus isolate RUSSELL after 24 hrs by broth microdilution method; how it was run: as §2
[41] = system: Staphylococcus aureus; assay: Antimicrobial activity against Staphylococcus aureus ATCC 29213 after 24 hrs by broth microdilution method; details: ATCC 29213, 24 h; how it was run: as §1
[42] = system: Escherichia coli; assay: Antimicrobial activity against Escherichia coli isolate 3 after 24 hrs by broth microdilution method; details: isolate 3, 24 h; how it was run: as §1
[43] = system: Moraxella catarrhalis; assay: Antimicrobial activity against Moraxella catarrhalis 1502 after 24 hrs by broth microdilution method; details: Moraxella catarrhalis, 1502, 24 h; how it was run: as §1

Compound: CC1(C)S[C@@H]2[C@H](NC(=O)[C@H](N)c3ccc(O)cc3)C(=O)N2[C@H]1C(=O)O [AMOXICILLIN]
- MIC [1]: > 16 µg/mL
- MIC [2]: > 16 µg/mL
- MIC [3]: > 16 µg/mL
- MIC [4]: > 16 µg/mL
- MIC [5]: 64 µg/mL (≈ 175 µM)
- MIC [6]: > 16 µg/mL
- MIC [7]: ≤ 0.06 µg/mL
- MIC [8]: ≤ 0.06 µg/mL
- MIC [9]: > 16 µg/mL
- MIC [10]: 64 µg/mL (≈ 175 µM)
- MIC [11]: 32 µg/mL (≈ 87.6 µM)
- MIC [12]: 0.125 µg/mL (≈ 0.342 µM)
- MIC [13]: > 16 µg/mL
- MIC [14]: 2 µg/mL (≈ 5.47 µM)
- MIC [15]: 0.25 µg/mL (≈ 0.684 µM)
- MIC [16]: > 16 µg/mL
- MIC [17]: 0.125 µg/mL (≈ 0.342 µM)
- MIC [18]: 0.125 µg/mL (≈ 0.342 µM)
- MIC [19]: > 16 µg/mL
- MIC [20]: 0.25 µg/mL (≈ 0.684 µM)
- MIC [21]: > 16 µg/mL
- MIC [22]: 2 µg/mL (≈ 5.47 µM)
- MIC [23]: 0.5 µg/mL (≈ 1.37 µM)
- MIC [24]: > 16 µg/mL
- MIC [25]: 0.25 µg/mL (≈ 0.684 µM)
- MIC [26]: > 16 µg/mL
- MIC [27]: > 16 µg/mL
- MIC [28]: > 16 µg/mL
- MIC [29]: > 16 µg/mL
- MIC [30]: 0.125 µg/mL (≈ 0.342 µM)
- MIC [31]: ≤ 0.06 µg/mL
- MIC [32]: 16 µg/mL (≈ 43.8 µM)
- MIC [33]: 1 µg/mL (≈ 2.74 µM)
- MIC [34]: ≤ 0.06 µg/mL
- MIC [35]: > 16 µg/mL
- MIC [36]: > 16 µg/mL
- MIC [37]: 2 µg/mL (≈ 5.47 µM)
- MIC [38]: 0.125 µg/mL (≈ 0.342 µM)
- MIC [39]: 0.5 µg/mL (≈ 1.37 µM)
- MIC [40]: > 16 µg/mL
- MIC [41]: 1 µg/mL (≈ 2.74 µM)
- MIC [42]: 1 µg/mL (≈ 2.74 µM)
- MIC [43]: ≤ 0.06 µg/mL
